# Results collected from several papers.
# Lines come from different studies, so protocols differ.
# Target: Serine/threonine-protein kinase Sgk3 (SGK3, Homo sapiens, UniProt Q96BR1)
# Sequence (Q96BR1 1-496, as in one of the studies): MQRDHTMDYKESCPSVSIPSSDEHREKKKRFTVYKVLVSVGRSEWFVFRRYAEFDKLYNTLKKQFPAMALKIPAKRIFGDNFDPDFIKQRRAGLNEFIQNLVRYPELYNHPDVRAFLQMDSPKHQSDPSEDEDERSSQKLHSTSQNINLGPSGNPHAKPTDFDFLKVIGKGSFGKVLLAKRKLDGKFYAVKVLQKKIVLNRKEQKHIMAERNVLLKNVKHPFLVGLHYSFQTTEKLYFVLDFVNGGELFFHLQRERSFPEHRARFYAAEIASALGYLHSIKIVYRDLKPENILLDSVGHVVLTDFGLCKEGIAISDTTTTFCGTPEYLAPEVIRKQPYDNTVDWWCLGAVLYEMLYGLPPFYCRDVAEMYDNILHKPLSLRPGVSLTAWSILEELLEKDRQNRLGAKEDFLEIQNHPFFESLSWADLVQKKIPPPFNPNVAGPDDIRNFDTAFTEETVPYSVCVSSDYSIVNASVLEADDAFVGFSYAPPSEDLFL
Compound,effect on,mode,technique,concentration,quantity,value
CO[C@@H]1[C@H](N(C)C(=O)c2ccccc2)C[C@H]2O[C@]1(C)n1c3ccccc3c3c4c(c5c6ccccc6n2c5c31)C(=O)NC4,enzyme activity,inhibitor,,1 µM,inhibition,43%
C#Cc1cc(-c2cc(Nc3nc(N[C@@H](C)c4ccc(F)cn4)ncc3Cl)n[nH]2)ccc1C=O,enzyme activity,inhibitor,,0.2 µM,inhibition,19.1%
C=CC(=O)N1CCC[C@@H](n2nc(-c3ccc(Oc4ccccc4)cc3)c3c(N)ncnc32)C1,enzyme activity,inhibitor,,1 µM,inhibition,9%
CC(C)S(=O)(=O)c1ccc2nccc(Nc3ccc4sc(C5CCCC5)nc4c3)c2c1,enzyme activity,inhibitor,,1 µM,activity vs control,110%
C[C@H]1CC[C@H](n2c3cnccc3c3cnc(Nc4ccc5c(n4)CCN(C(=O)CO)C5)nc32)CC1,cell-free assay,,,1 µM,remaining signal,39%
CCCCC(=O)Nc1ccc(-c2ccc3ncn(CCC)c(=O)c3c2)cn1,binding,,competition with immobilised ligand,0.5 µM,remaining binding,97%
COc1ccc2[nH]c3c4[nH]c5ccc(OC)cc5c4c4c(c3c2c1)C(=O)NC4=O,binding,,,1 µM,remaining binding,8.1%
Cc1cc(O)c(-c2ccc([C@@H](C)CN(C)C)cc2)c2c1[nH]c(=O)c1sccc12,enzyme activity,inhibitor,,0.1 µM,inhibition,3.22%
